Activity calls are given as the source filed them. No cut-off for these calls is given here.
Assays:
[1] = target: D(3) dopamine receptor (Homo sapiens, UniProt P35462); assay: Displacement of [3H]radioligand from human recombinant dopamine D3 receptor expressed in HEK293 cells by microplate scintillation counting; format: cell-based
Summary of the method: (§1)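 Human D2L or D3 receptor stably expressed in HEK cells, or D4.4 in CHO cells. Competition binding against [3H]spiperone as the D2-like radioligand. Ki values in nM are means of two or three experiments, each run in triplicate, ± SEM.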

[2] = target: T1, D(1A) dopamine receptor (Homo sapiens, UniProt P21728); assay: Antagonist activity at human dopamine D1 receptor expressed in HEK293 cells assessed as inhibition of SKF-38393-induced calcium influx; format: functional, cell-based
Summary of the method: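 HEK293 cells stably expressing the human D1 receptor were loaded with a fluorescent dye. Cells were preincubated with rising concentrations of test ligand, then SKF 38393 agonist was injected. Ca2+-induced fluorescence was read on a microplate reader.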

[3] = target: T2, D(2) dopamine receptor (Homo sapiens, UniProt P14416); assay: Antagonist activity at human dopamine D2L receptor expressed in HEK293 cells assessed as inhibition of quinpirole-induced calcium influx
[4] = target: T3, D(4) dopamine receptor (Homo sapiens, UniProt P21917); assay: Displacement of [3H]radioligand from human recombinant dopamine D4.4 receptor expressed in CHO cells by microplate scintillation counting; format: cell-based; summary of the method: as §1
T3 sequence (P21917 whole entry): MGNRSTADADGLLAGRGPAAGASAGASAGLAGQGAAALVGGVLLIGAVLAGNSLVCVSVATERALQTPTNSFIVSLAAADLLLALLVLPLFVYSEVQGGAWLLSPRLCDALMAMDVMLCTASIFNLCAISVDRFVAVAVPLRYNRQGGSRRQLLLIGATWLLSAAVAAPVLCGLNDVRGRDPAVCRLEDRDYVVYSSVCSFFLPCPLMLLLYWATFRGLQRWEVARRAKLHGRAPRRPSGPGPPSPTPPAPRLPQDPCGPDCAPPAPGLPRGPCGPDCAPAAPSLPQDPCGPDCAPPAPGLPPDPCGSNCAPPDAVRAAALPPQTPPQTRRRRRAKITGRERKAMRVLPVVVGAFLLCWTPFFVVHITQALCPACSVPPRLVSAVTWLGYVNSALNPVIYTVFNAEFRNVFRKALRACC

[5] = target: T1, D(1A) dopamine receptor; assay: Displacement of [3H]SCH23390 from human recombinant dopamine D1 receptor expressed in HEK293 cells by microplate scintillation counting; format: cell-based
Summary of the method: (§2)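 Human D1 or D5 receptor stably expressed in HEK cells. Ki values in nM are means of two or three experiments, each run in triplicate, ± SEM.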

[6] = target: D(1B) dopamine receptor (Homo sapiens, UniProt P21918); assay: Displacement of [3H]radioligand from human recombinant dopamine D5 receptor expressed in HEK293 cells by microplate scintillation counting; format: cell-based; summary of the method: as §2
[7] = target: T2, D(2) dopamine receptor; assay: Displacement of [3H]spiperone from human recombinant dopamine D2L receptor expressed in HEK293 cells by microplate scintillation counting; format: cell-based; summary of the method: as §1
[8] = Selectivity for dopamine D5 receptor over dopamine D1 receptor

T2 sequence (P14416 whole entry): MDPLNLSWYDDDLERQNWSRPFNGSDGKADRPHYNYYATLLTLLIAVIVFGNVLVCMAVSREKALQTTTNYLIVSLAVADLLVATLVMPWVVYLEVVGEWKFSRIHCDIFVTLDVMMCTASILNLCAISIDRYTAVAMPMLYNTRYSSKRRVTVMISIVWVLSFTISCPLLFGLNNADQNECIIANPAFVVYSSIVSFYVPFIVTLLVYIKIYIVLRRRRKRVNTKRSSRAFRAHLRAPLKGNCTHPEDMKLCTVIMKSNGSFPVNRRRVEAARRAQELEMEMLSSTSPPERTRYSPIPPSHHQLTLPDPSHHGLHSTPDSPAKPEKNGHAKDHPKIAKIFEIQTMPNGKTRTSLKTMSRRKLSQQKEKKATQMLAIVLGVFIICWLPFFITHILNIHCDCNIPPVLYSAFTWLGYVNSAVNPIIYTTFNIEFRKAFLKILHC
Sequence of D(1B) dopamine receptor (P21918 whole entry): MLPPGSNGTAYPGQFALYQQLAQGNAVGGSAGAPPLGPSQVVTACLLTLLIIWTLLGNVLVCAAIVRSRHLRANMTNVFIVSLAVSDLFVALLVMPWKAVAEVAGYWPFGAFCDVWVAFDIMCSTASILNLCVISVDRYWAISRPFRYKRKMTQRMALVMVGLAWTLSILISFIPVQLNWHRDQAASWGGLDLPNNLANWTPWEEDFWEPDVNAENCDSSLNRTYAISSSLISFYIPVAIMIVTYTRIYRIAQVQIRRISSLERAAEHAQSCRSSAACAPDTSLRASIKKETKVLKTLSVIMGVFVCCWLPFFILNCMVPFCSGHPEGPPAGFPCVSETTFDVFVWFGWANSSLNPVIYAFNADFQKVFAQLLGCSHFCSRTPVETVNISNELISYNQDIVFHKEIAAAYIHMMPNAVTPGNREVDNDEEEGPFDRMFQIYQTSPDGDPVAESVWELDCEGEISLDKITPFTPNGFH
T1 sequence (P21728 whole entry): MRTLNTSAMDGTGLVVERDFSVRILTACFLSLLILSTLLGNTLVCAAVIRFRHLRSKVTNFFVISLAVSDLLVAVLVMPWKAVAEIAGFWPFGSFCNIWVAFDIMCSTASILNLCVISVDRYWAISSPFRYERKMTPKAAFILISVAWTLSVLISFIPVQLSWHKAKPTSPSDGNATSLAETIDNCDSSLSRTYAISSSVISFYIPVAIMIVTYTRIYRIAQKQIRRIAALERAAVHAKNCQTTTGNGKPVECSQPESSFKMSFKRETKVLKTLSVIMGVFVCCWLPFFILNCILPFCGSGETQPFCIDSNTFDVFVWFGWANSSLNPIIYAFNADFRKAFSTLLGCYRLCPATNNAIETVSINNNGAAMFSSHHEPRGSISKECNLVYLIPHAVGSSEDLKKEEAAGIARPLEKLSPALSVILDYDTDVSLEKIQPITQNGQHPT
Sequence of D(3) dopamine receptor (P35462 whole entry): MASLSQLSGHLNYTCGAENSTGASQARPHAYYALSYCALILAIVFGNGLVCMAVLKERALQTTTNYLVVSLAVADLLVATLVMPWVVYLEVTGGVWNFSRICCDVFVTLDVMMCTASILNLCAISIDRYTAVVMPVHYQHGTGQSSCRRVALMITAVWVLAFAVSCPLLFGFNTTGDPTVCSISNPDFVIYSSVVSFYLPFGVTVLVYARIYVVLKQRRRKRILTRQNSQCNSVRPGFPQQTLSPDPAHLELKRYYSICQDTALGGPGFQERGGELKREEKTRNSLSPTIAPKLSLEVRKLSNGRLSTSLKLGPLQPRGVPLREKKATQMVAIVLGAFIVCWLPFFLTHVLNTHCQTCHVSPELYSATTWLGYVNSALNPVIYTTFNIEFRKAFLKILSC

| Compound | Ki [1] [µM] | Activity [2] | Activity [3] | Ki [4] [µM] | Ki [5] [µM] | Ki [6] [µM] | Ki [7] [µM] | Selectivity ratio [8] |
| --- | --- | --- | --- | --- | --- | --- | --- | --- |
| CN1CCc2ccccc2Cc2c([nH]c3ccccc23)CC1 | 0.513 | Active | Active | 0.225 | 0.0285 | 0.0103 | 0.0551 |  |
| CN1Cc2ccccc2[C@@H]2c3cccc4[nH]cc(c34)C[C@H]21 |  |  |  |  |  |  |  | 10 |
| c1ccc2c(c1)CCN1CCc3[nH]c4ccccc4c3C21 (centres undefined) | > 10 | Active | Active | > 10 | 2.1 | > 10 | 1.48 |  |
| c1ccc2c(c1)CCN1CCc3cccc4[nH]cc(c34)C21 (centres undefined) | > 10 | Active | Active | > 10 | 1.84 | 1.53 | 4.46 |  |
| c1ccc2c(c1)CCN1Cc3cccc4[nH]cc(c34)C21 (centres undefined) |  | Active | Active | > 10 |  |  |  |  |
| CN1CCc2ccccc2Cc2c[nH]c3cccc(c23)C1 | > 10 |  |  | > 10 | > 10 | > 10 | > 10 |  |
| CN1CCc2ccccc2Cc2c[nH]c3cccc(c23)CC1 | 0.0429 | Active | Active | 0.0391 | 0.0042 | 0.0025 | 0.004 |  |
| CN1CCc2ccccc2Cc2[nH]c3ccccc3c2CC1 |  | Active | Active |  |  |  |  |  |

From ChEMBL document CHEMBL1155427, “Dopamine receptor ligands. Part 18: (1) modification of the structural skeleton of indolobenzazecine-type dopamine receptor antagonists” (J Med Chem, 2010)
